The target of assay [1] is Hemoglobin beta chain (Mus musculus) (UniProt P02089). The assay can be described thus: In vitro P50 value of free haemoglobin of murine was determined after incubation with compound (concentration 60 mM). The class given is functional. Put shortly:
(§1)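 Free haemoglobin (human or murine) was mixed with a 60 mM compound solution adjusted to pH 6.9–7.1. Oxy-Hb dissociation curves were recorded on a Hemox Analyzer. P50 is the O2 partial pressure at 50% Hb saturation, and the shift is expressed as a percentage of untreated Hb. Means of three to ten P50 values were calculated, depending on the compound and species.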

Assay [2] shares this target. The assay can be described thus: In vitro percent P50 value of free haemoglobin of murine was determined after incubation with compound (concentration 60 mM). It is filed as functional. Put shortly:
as §1

Assay [3] is described as follows: In vitro P50 value of free haemoglobin of human was determined after incubation with compound (concentration 60 mM).
A short description of assay [4]: In vitro percent P50 value of free haemoglobin of human was determined after incubation with compound (concentration 60 mM).
The species named for assay [5] is Mus musculus. The assay can be described thus: In vitro P50 value of whole blood of murine was determined after incubation with compound (concentration 30 mM). It is filed as functional. The method, boiled down:
(§2)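 Whole blood (human, murine or porcine) incubated 1:1 vol/vol with effector solution at 290–310 mOsM, pH 7, for 60 min at 37 C. Cells then washed three times in 20 mM bis-Tris, pH 7, 308 mOsM. Hb–O2 curves read on a Hemox Analyzer in 20 mM Hemox buffer, pH 7.1–7.2, 37 C. P50 shift in % reported as mean of four values ± SD.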

The species entered for assay [6] is Mus musculus. The assay can be described thus: In vitro percent P50 value of whole blood of murine was determined after incubation with compound (concentration 30 mM). It is filed as functional. Put shortly:
as §2

For assay [7], the species on record is Homo sapiens. The assay can be described thus: In vitro P50 value of whole blood of human was determined after incubation with compound (concentration 30 mM). It is filed as functional. Put shortly:
as §2

The nature of assay [8]: In vitro P50 value of whole blood of procine was determined after incubation with compound (concentration 30 mM). As to conditions: in the assay text read “concentration 60 mM” for “concentration 30 mM”. It is filed as functional, Sus scrofa. Put shortly:
as §2

For assay [9], the species on record is Homo sapiens. The assay can be described thus: In vitro percent P50 value of whole blood of human was determined after incubation with compound (concentration 60 mM). The class given is functional. The method, boiled down:
as §2

For assay [10], the species on record is Mus musculus. The assay can be described thus: In vitro percent P50 value of whole blood of murine was determined after incubation with compound (concentration 4 mM). It is filed as functional. Put shortly:
as §2

Assay [11] is described as follows: In vitro percent P50 value of whole blood of procine was determined after incubation with compound (concentration 60 mM). It is filed as functional, Sus scrofa. The method, boiled down:
as §2

For assay [12], the species on record is Homo sapiens. As to the kind of experiment: In vitro percent P50 value of whole blood of human was determined after incubation with compound (concentration 30 mM). The class given is functional. Put shortly:
as §2

The species entered for assay [13] is Mus musculus. The assay can be described thus: In vitro percent P50 value of whole blood of murine was determined after incubation with compound (concentration 60 mM). It is filed as functional. The method, boiled down:
as §2

Assay [14] addresses Hemoglobin subunit beta (Sus scrofa) (UniProt P02067). As to the kind of experiment: In vitro P50 value of free haemoglobin of procine was determined after incubation with compound (concentration 60 mM). The class given is functional. Put shortly:
(§3)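 Porcine free Hb mixed with the effector solution (60 mM; pH adjusted to 6.9–7.1). Hb–O2 dissociation curves recorded on a Hemox Analyzer. P50 is the pO2 at 50% Hb saturation. Shift reported as % change versus control; means of three P50 values.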

The target is the same in assay [15]. As to the kind of experiment: In vitro percent P50 value of free haemoglobin of procine was determined after incubation with compound (concentration 60 mM). It is filed as functional. The method, boiled down:
as §3

Values joined by “and” are separate entries in the source; they are usually repeats but may differ in a detail not shown here. Equal entries are not always repeated.

Chain of Hemoglobin beta chain (Mus musculus) (P02089 whole entry): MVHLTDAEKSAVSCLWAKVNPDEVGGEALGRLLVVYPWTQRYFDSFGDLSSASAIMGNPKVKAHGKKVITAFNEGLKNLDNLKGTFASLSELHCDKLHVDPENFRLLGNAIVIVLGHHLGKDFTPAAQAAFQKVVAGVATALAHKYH
Chain of Hemoglobin subunit beta (Sus scrofa) (P02067 whole entry): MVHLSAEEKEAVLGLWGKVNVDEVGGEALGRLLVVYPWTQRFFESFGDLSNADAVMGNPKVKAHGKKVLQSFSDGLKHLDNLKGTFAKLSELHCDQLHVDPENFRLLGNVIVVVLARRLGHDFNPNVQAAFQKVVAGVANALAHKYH

`CN(C)C1CCCCC1.CN(C)C1CCCCC1.CN(C)C1CCCCC1.CN(C)C1CCCCC1.CN(C)C1CCCCC1.CN(C)C1CCCCC1.O=P1(O)OC2C3OP(=O)(O)OP(=O)(O)OC3C3OP(=O)(O)OP(=O)(O)OC3C2OP(=O)(O)O1` (centres undefined) [listing 1 of 2 here]: the figures for the P50 in assay [1] and in assay [2] were 45.1 Torr and 81%, respectively.
As to `O=P1(O)OC2C3OP(=O)(O)OP(=O)(O)OC3C3OP(=O)(O)OP(=O)(O)OC3C2OP(=O)(O)O1.c1ccncc1.c1ccncc1.c1ccncc1.c1ccncc1.c1ccncc1` (centres undefined), the P50 in assay [1] was 50 Torr; in assay [2] it was 100%; in assay [3], 31.6 Torr; in assay [4], 107%.
Regarding `NC1CCCCCCC1.NC1CCCCCCC1.NC1CCCCCCC1.NC1CCCCCCC1.NC1CCCCCCC1.NC1CCCCCCC1.O=P1(O)OC2C3OP(=O)(O)OP(=O)(O)OC3C3OP(=O)(O)OP(=O)(O)OC3C2OP(=O)(O)O1` (centres undefined) [listing 1 of 2 here], the P50 came to 30.6 Torr in assay [1] and 23% in assay [2].
As for `NC1CCCCCCC1.NC1CCCCCCC1.NC1CCCCCCC1.NC1CCCCCCC1.NC1CCCCCCC1.NC1CCCCCCC1.O=P1(O)OC2C3OP(=O)(O)OP(=O)(O)OC3C3OP(=O)(O)OP(=O)(O)OC3C2OP(=O)(O)O1` (centres undefined) [listing 2 of 2 here], the results for the P50 in the assay listed under Mus musculus [5] and in the assay listed under Mus musculus [6] were 41.7 Torr and 10%, respectively.
The matching figures for `C1CNCCN1.C1CNCCN1.C1CNCCN1.O=P1(O)OC2C3OP(=O)(O)OP(=O)(O)OC3C3OP(=O)(O)OP(=O)(O)OC3C2OP(=O)(O)O1` (centres undefined) [ITPP TRIPIPERAZINIUM SALT]: 42.3 Torr and 8%.
The matching figures for `CN(C)C1CCCCC1.CN(C)C1CCCCC1.CN(C)C1CCCCC1.CN(C)C1CCCCC1.CN(C)C1CCCCC1.CN(C)C1CCCCC1.O=P1(O)OC2C3OP(=O)(O)OP(=O)(O)OC3C3OP(=O)(O)OP(=O)(O)OC3C2OP(=O)(O)O1` (centres undefined) [listing 2 of 2 here]: 45.5 Torr and 20%.
With `NC1CCCCCC1.NC1CCCCCC1.NC1CCCCCC1.NC1CCCCCC1.NC1CCCCCC1.NC1CCCCCC1.O=P1(O)OC2C3OP(=O)(O)OP(=O)(O)OC3C3OP(=O)(O)OP(=O)(O)OC3C2OP(=O)(O)O1` (centres undefined) [listing 1 of 2 here], the P50 in assay [1] amounted to 43.8 Torr; in [2], 76%.
Turning to `C1CNCCN1.C1CNCCN1.C1CNCCN1.C1CNCCN1.C1CNCCN1.C1CNCCN1.O=P1(O)OC2C3OP(=O)(O)OP(=O)(O)OC3C3OP(=O)(O)OP(=O)(O)OC3C2OP(=O)(O)O1` (centres undefined) [ITPP PIPERAZINIUM], the P50 came out at 41.9 Torr in the assay listed under Mus musculus [5] and 7% in the assay filed under Mus musculus [6].
Turning to `O=P1([O-])OC2C3OP(=O)([O-])OP(=O)([O-])OC3C3OP(=O)([O-])OP(=O)([O-])OC3C2OP(=O)([O-])O1.[Na+].[Na+].[Na+].[Na+].[Na+].[Na+]` (centres undefined) [ITPP SODIUM SALT], the P50 in the assay listed under Homo sapiens [7] is 30.8 Torr; in [8] it was 44.2 Torr; in the assay filed under Homo sapiens [9], 39%; in the assay listed under Mus musculus [10] it was 29%; in [11], 40%.
Turning to `O=P1([O-])OC2C3OP(=O)([O-])OP(=O)([O-])OC3C3OP(=O)([O-])OP(=O)([O-])OC3C2OP(=O)([O-])O1.[Ca+2].[Ca+2].[Ca+2]` (centres undefined), the P50 in the assay filed under Homo sapiens [7] was determined as 31 Torr; in the assay listed under Mus musculus [5] it was 55.3 Torr; in the assay filed under Homo sapiens [12], 25%; in the assay listed under Mus musculus [13], 38%.
With `O=P1(O)OC2C3OP(=O)(O)OP(=O)(O)OC3C3OP(=O)(O)OP(=O)(O)OC3C2OP(=O)(O)O1.c1ccncc1.c1ccncc1.c1ccncc1.c1ccncc1.c1ccncc1` (centres undefined) [ITPP PYRIDINIUM SALT], the P50 in the assay listed under Homo sapiens [7] amounted to 24.3 Torr; in the assay filed under Mus musculus [5] it was 42.7 Torr; in the assay listed under Homo sapiens [12] it was 10%; in the assay filed under Mus musculus [6], 13%.
Consider `NC1CCCCCC1.NC1CCCCCC1.NC1CCCCCC1.NC1CCCCCC1.NC1CCCCCC1.NC1CCCCCC1.O=P1(O)OC2C3OP(=O)(O)OP(=O)(O)OC3C3OP(=O)(O)OP(=O)(O)OC3C2OP(=O)(O)O1` (centres undefined) [listing 2 of 2 here], for which the P50 came to 41.3 Torr in the assay filed under Mus musculus [5] and 9% in the assay listed under Mus musculus [6].
Consider `O=P1(O)OC2C3OP(=O)(O)OP(=O)(O)OC3C3OP(=O)(O)OP(=O)(O)OC3C2OP(=O)(O)O1` (centres undefined), for which the P50 in assay [1] is 69.7 Torr [middle of 4 runs]; in [14] it was 68.1 Torr; in assay [2] it was 189% [middle of 4 runs]; in assay [15] it was 209%; in assay [3], 49.8 Torr and 33.1 Torr; in [4], 225% and 170%.

Source of the values: ChEMBL document CHEMBL1141908, “Inositol tripyrophosphate: a new membrane permeant allosteric effector of haemoglobin” (2005).
